# Legend:
# [1] = species on record: Gallus gallus; assay: The compound was tested for anti-coccidial activity in chicken against Eimeria necatrix (Aquet) measured at dose 45 (ppm in diet); format: functional
# [2] = species on record: Gallus gallus; assay: The compound was tested for anti-coccidial activity in chicken against Eimeria brunetti (FS-103) measured at dose 60 (ppm in diet); format: functional
# [3] = tested on: Eimeria acervulina; assay: Anticoccidial activity in chicken against Eimeria acervulina.; format: functional; parameters: Reduction: concentration or dose not given beside the values
# Method in brief: (§1)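 3-Day-old chicks infected separately with E. tenella or E. acervulina; test compound given mixed in the feed at the stated rates. Activity was scored as percent suppression of oocyst production versus infected, unmedicated controls. Toxicity was judged from average weight gain relative to uninfected controls.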
# [4] = species on record: Gallus gallus; assay: The compound was tested for anti-coccidial activity in chicken against Eimeria brunetti (FS-103) measured at dose 15 (ppm in diet); format: functional
# [5] = species on record: Gallus gallus; assay: The compound was tested for anti-coccidial activity in chicken against Eimeria maxima (DP-776) measured at dose 60 (ppm in diet); format: functional
# [6] = species on record: Gallus gallus; assay: The compound was tested for anti-coccidial activity in chicken against Eimeria tenella (DP-761) measured at dose 15 (ppm in diet); format: functional
# Method in brief: (§2)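 Test article mixed into the feed at the stated rates and given to 3-day-old chicks infected with […]. Each Eimeria species was inoculated separately. Activity was scored as percent suppression of oocyst output relative to infected, unmedicated controls. Toxicity was judged from average weight gain relative to uninfected controls.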
# [7] = species on record: Gallus gallus; assay: The compound was tested for anti-coccidial activity in chicken against Eimeria brunetti (FS-103) measured at dose 7.5 (ppm in diet); format: functional
# [8] = species on record: Gallus gallus; assay: The compound was tested for anti-coccidial activity in chicken against Eimeria necatrix (Aquet) measured at dose 15 (ppm in diet); format: functional
# [9] = species on record: Gallus gallus; assay: The compound was tested for anti-coccidial activity in chicken against Eimeria acervulina (DP-761) measured at dose 45 (ppm in diet); format: functional
# [10] = species on record: Gallus gallus; assay: The compound was tested for anti-coccidial activity in chicken against Eimeria acervulina (DP-761) measured at dose 30 (ppm in diet); format: functional
# [11] = tested on: Eimeria tenella; assay: Anticoccidial activity in chicken against E. tenella; format: functional; parameters: Reduction: concentration or dose not given beside the values; method in brief: as §1
# [12] = species on record: Gallus gallus; assay: The compound was tested for anti-coccidial activity in chicken against Eimeria acervulina (DP-761) measured at dose 7.5 (ppm in diet); format: functional
# [13] = species on record: Gallus gallus; assay: The compound was tested for anti-coccidial activity in chicken against Eimeria tenella (DP-761) measured at dose 7.5 (ppm in diet); format: functional; method in brief: as §2
# [14] = species on record: Gallus gallus; assay: The compound was tested for anti-coccidial activity in chicken against Eimeria praecox (DP-785) measured at dose 30 (ppm in diet); format: functional
# [15] = species on record: Gallus gallus; assay: The compound was tested for anti-coccidial activity in chicken against Eimeria tenella (DP-761) measured at dose 60 (ppm in diet); format: functional; method in brief: as §2
# [16] = species on record: Gallus gallus; assay: The compound was tested for anti-coccidial activity in chicken against Eimeria maxima (DP-776) measured at dose 15 (ppm in diet); format: functional
# [17] = species on record: Gallus gallus; assay: The compound was tested for anti-coccidial activity in chicken against Eimeria praecox (DP-785) measured at dose 7.5 (ppm in diet); format: functional
# [18] = species on record: Gallus gallus; assay: The compound was tested for anti-coccidial activity in chicken against Eimeria maxima (DP-776) measured at dose 7.5 (ppm in diet); format: functional
# [19] = species on record: Gallus gallus; assay: The compound was tested for anti-coccidial activity in chicken against Eimeria necatrix (Aquet) measured at dose 30 (ppm in diet); format: functional
# [20] = species on record: Gallus gallus; assay: The compound was tested for anti-coccidial activity in chicken against Eimeria brunetti (FS-103) measured at dose 30 (ppm in diet); format: functional
# [21] = species on record: Gallus gallus; assay: The compound was tested for anti-coccidial activity in chicken against Eimeria tenella (DP-761) measured at dose 30 (ppm in diet); format: functional; method in brief: as §2
# [22] = species on record: Gallus gallus; assay: The compound was tested for anti-coccidial activity in chicken against Eimeria praecox (DP-785) measured at dose 60 (ppm in diet); format: functional
# [23] = species on record: Gallus gallus; assay: The compound was tested for anti-coccidial activity in chicken against Eimeria necatrix (Aquet) measured at dose 7.5 (ppm in diet); format: functional
# [24] = species on record: Gallus gallus; assay: The compound was tested for anti-coccidial activity in chicken against Eimeria acervulina (DP-761) measured at dose 60 (ppm in diet); format: functional
# [25] = species on record: Gallus gallus; assay: The compound was tested for anti-coccidial activity in chicken against Eimeria praecox (DP-785) measured at dose 45 (ppm in diet); format: functional
# [26] = species on record: Gallus gallus; assay: The compound was tested for anti-coccidial activity in chicken against Eimeria acervulina (DP-761) measured at dose 15 (ppm in diet); format: functional
# [27] = species on record: Gallus gallus; assay: The compound was tested for anti-coccidial activity in chicken against Eimeria brunetti (FS-103) measured at dose 45 (ppm in diet); format: functional
# [28] = species on record: Gallus gallus; assay: The compound was tested for anti-coccidial activity in chicken against Eimeria maxima (DP-776) measured at dose 30 (ppm in diet); format: functional
# [29] = species on record: Gallus gallus; assay: The compound was tested for anti-coccidial activity in chicken against Eimeria necatrix (Aquet) measured at dose 60 (ppm in diet); format: functional
# [30] = species on record: Gallus gallus; assay: The compound was tested for anti-coccidial activity in chicken against Eimeria tenella (DP-761) measured at dose 45 (ppm in diet); format: functional; method in brief: as §2
# [31] = species on record: Gallus gallus; assay: The compound was tested for anti-coccidial activity in chicken against Eimeria praecox (DP-785) measured at dose 15 (ppm in diet); format: functional
# [32] = species on record: Gallus gallus; assay: The compound was tested for anti-coccidial activity in chicken against Eimeria maxima (DP-776) measured at dose 45 (ppm in diet); format: functional
# [33] = species on record: Gallus gallus; assay: The compound was tested for anti-coccidial activity in chicken against Eimeria maxima (DP-776) measured at dose 121 (ppm in diet); format: functional
# [34] = species on record: Gallus gallus; assay: The compound was tested for anti-coccidial activity in chicken against Eimeria tenella (DP-761) measured at dose 121 (ppm in diet); format: functional; method in brief: as §2
# [35] = species on record: Gallus gallus; assay: The compound was tested for anti-coccidial activity in chicken against Eimeria brunetti (FS-103) measured at dose 121 (ppm in diet); format: functional
# [36] = species on record: Gallus gallus; assay: The compound was tested for anti-coccidial activity in chicken against Eimeria hagani (DP-786) measured at dose 121 (ppm in diet); format: functional
# [37] = species on record: Gallus gallus; assay: The compound was tested for anti-coccidial activity in chicken against Eimeria acervulina (DP-761) measured at dose 121 (ppm in diet); format: functional
# [38] = species on record: Gallus gallus; assay: The compound was tested for anti-coccidial activity in chicken against Eimeria praecox (DP-785) measured at dose 121 (ppm in diet); format: functional
# [39] = species on record: Gallus gallus; assay: The compound was tested for anti-coccidial activity in chicken against Eimeria mitis (LS-84) measured at dose 121 (ppm in diet); format: functional
# [40] = species on record: Gallus gallus; assay: The compound was tested for anti-coccidial activity in chicken against Eimeria acervulina; format: organism-based; details: in vivo; method in brief: as §1
# [41] = species on record: Gallus gallus; assay: The compound was tested for anti-coccidial activity in chicken against Eimeria tenella; format: organism-based; details: in vivo; method in brief: as §2
compound,measurement,setting,value
NC(=O)c1nnn(Cc2cc(Cl)c(C(=O)c3ccc(Cl)cc3)c(Cl)c2)c1N [CARBOXYAMIDOTRIAZOLE],Reduction,[1],100%
same,Reduction,[2],100%
same,Reduction,[3],90%
same,Reduction,[4],95%
same,Reduction,[5],99.9%
same,Reduction,[6],83%
same,Reduction,[7],58%
same,Reduction,[8],88%
same,Reduction,[9],99.9%
same,Reduction,[10],99.9%
same,Reduction,[11],80%
same,Reduction,[12],21%
same,Reduction,[13],60%
same,Reduction,[14],100%
same,Reduction,[15],99.9%
same,Reduction,[16],99.9%
same,Reduction,[17],72%
same,Reduction,[18],99.9%
same,Reduction,[19],100%
same,Reduction,[20],100%
same,Reduction,[21],98%
same,Reduction,[22],100%
same,Reduction,[23],12%
same,Reduction,[24],99.9%
same,Reduction,[25],100%
same,Reduction,[26],98%
same,Reduction,[27],100%
same,Reduction,[28],99.9%
same,Reduction,[29],100%
same,Reduction,[30],99.9%
same,Reduction,[31],98%
same,Reduction,[32],99.9%
CC[C@@]1([C@@H]2O[C@@H]([C@H]3O[C@@](O)(CO)[C@H](C)C[C@@H]3C)C[C@@H]2C)CC[C@H]([C@]2(C)CC[C@]3(C[C@H](O)[C@@H](C)[C@@H]([C@@H](C)[C@@H](OC)[C@H](C)C(=O)O)O3)O2)O1 [MONENSIN],Reduction,[3],80%
same,Reduction,[33],73%
same,Reduction,[11],80%
same,Reduction,[34],100%
same,Reduction,[35],100%
same,Reduction,[36],19%
same,Reduction,[37],4%
same,Reduction,[38],19%
same,Reduction,[39],72%
NC(=O)c1c(N)nnn1Cc1cc(Cl)c(C(=O)c2ccc(Cl)cc2)c(Cl)c1,minimum effective dose,[40],> 500 ppm
same,minimum effective dose,[41],> 500 ppm

# Source: ChEMBL document CHEMBL1125210, “Benzylated 1,2,3-triazoles as anticoccidiostats” (J Med Chem, 1991)
